Calls of active or inactive are those of the source.
How the values were obtained:
[1] = Binding affinity to MLXBIR3SG domain by fluorescence polarization competitive assay
[2] = target: E3 ubiquitin-protein ligase XIAP (Homo sapiens, UniProt P98170); assay: Binding affinity to XIAP-BIR3 domain by fluorescence polarization competitive assay
[3] = AUC in mouse at 25 mg/kg, po; assay type: ADME, organism-based; design: dose 25 mg/kg, route oral; conditions: plasma
[4] = tested on: MDA-MB-231; assay: Induction of cIAP1 degradation in human MDA-MB-231 cells after 1 hr by Western blot; assay type: functional, cell-based
Outline: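 MDA-MB-231 cells treated 1 h with a range of compound concentrations. Western blot probed with goat anti-c-IAP1, with mouse monoclonal anti-β-tubulin as loading control.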

[5] = tested on: Mus musculus; assay: Toxicity in mouse bearing human MDA-MB-231 cells assessed as change in body weight at 50 mg/kg/day, po; assay type: organism-based; design: route oral; conditions: in vivo
Outline: (§1)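 Female 8-week-old C.B-17 SCID.bg mice inoculated subcutaneously in the upper right flank with 1 × 10⁷ GFP-expressing MDA-MB-231-X1.1 cells. Once-daily oral gavage of vehicle or compound at 50 (mg/kg)/day began at tumors of ~200 mm³ (~1.5 weeks after inoculation), n = 14 per group. Caliper tumor volume V = 0.5ab². Progression defined as a 6-fold volume increase from day 0; body weight monitored.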

[6] = Half life in mouse at 25 mg/kg, po; assay type: ADME, organism-based; design: dose 25 mg/kg, route oral; conditions: in vivo
[7] = tested on: HMEC; assay: Induction of apoptosis in HMEC cells assessed as caspase 3/7 activation after 3 to 24 hrs; conditions: Homo sapiens
[8] = Cmax in mouse at 25 mg/kg, po; assay type: ADME, organism-based; design: dose 25 mg/kg, route oral; conditions: in vivo
[9] = tested on: MDA-MB-231; assay: Induction of apoptosis in human MDA-MB-231 cells assessed as caspase 3/7 activation after 3 to 24 hrs
[10] = tested on: MDA-MB-231; assay: Cytotoxicity against human MDA-MB-231 cells assessed as cell viability after 3 to 4 days
[11] = tested on: MDA-MB-231; assay: Antitumor activity against human MDA-MB-231 cells xenografted in mouse assessed as increase in median time for tumor progression at 50 mg/kg/day, po; assay type: functional, organism-based; outline: as §1
[12] = tested on: HMEC; assay: Cytotoxicity against HMEC cells assessed as cell viability after 3 to 4 days; conditions: Homo sapiens
[13] = tested on: BT-549; assay: Induction of apoptosis in human BT549 cells assessed as caspase 3/7 activation after 3 to 24 hrs

Sequence of E3 ubiquitin-protein ligase XIAP (P98170 whole entry, the tested form may be a part): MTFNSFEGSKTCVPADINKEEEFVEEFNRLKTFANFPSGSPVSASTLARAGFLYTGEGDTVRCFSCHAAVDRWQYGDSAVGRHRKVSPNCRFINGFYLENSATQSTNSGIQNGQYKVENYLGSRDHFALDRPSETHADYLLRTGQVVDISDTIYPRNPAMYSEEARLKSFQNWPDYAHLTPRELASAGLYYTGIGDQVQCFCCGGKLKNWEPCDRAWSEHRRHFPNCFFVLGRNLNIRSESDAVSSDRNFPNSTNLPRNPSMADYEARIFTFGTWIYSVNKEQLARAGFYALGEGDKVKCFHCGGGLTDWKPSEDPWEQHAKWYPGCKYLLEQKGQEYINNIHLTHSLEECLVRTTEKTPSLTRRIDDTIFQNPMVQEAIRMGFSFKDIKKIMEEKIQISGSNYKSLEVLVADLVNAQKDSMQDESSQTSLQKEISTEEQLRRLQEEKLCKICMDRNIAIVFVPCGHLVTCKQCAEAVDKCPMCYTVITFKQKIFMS

CN[C@@H](C)C(=O)N[C@H](C(=O)N1CC[C@H]2CC[C@H](NC(=O)N3CCc4ccccc43)[C@H]21)C(C)(C)C
Ki [1]: 1900 nM
Ki [2]: 1500 nM

CN[C@@H](C)C(=O)N[C@H](C(=O)N1CC[C@H]2CC[C@H](NC(=O)c3cccc4ccccc34)[C@H]21)C(C)(C)C
AUC [3]: 5 µM·h
Activity [4]: Active
Activity [5]: Non-toxic
half-life [6]: 1.3 h
EC50 [7]: > 10000 nM
Cmax [8]: 3.6 µM
EC50 [9]: 490 nM
EC50 [10]: 980 nM
Activity [11]: Active
EC50 [12]: > 10000 nM
EC50 [13]: 470 nM

CN[C@@H](C)C(=O)N[C@H](C(=O)N1CC[C@H]2CC[C@H](NC(=O)c3csc4ccccc34)[C@H]21)C(C)(C)C
Ki [1]: 110 nM
Ki [2]: 160 nM

CN[C@@H](C)C(=O)N[C@H](C(=O)N1CC[C@H]2CC[C@H](NC(=O)C(c3ccccc3)c3ccccc3)[C@H]21)C(C)(C)C
AUC [3]: 16 µM·h
half-life [6]: 1.5 h
EC50 [7]: > 10000 nM
Cmax [8]: 5 µM
EC50 [9]: 3590 nM
EC50 [10]: 9640 nM
EC50 [12]: > 10000 nM
EC50 [13]: 1810 nM

CN[C@@H](C)C(=O)N[C@H](C(=O)N1CC[C@H]2CC[C@H](NC(=O)c3ccc4c(c3)OCO4)[C@H]21)C(C)(C)C
Ki [1]: 1300 nM
Ki [2]: 1800 nM

CN[C@@H](C)C(=O)N[C@H](C(=O)N1CC[C@H]2CC[C@H](NC(=O)c3ccc4[nH]nnc4c3)[C@H]21)C(C)(C)C
Ki [1]: 260 nM
Ki [2]: 1500 nM

CN[C@@H](C)C(=O)N[C@H](C(=O)N1CC[C@H]2CC[C@H](NC(=O)C3COc4ccccc43)[C@H]21)C(C)(C)C (some centres undefined)
Ki [1]: 1500 nM
Ki [2]: 1300 nM

CN[C@@H](C)C(=O)N[C@H](C(=O)N1CC[C@H]2CC[C@H](NC(=O)c3c(OC)ccc4ccccc34)[C@H]21)C(C)(C)C
Ki [1]: 110 nM
Ki [2]: 110 nM

CN[C@@H](C)C(=O)N[C@H](C(=O)N1CC[C@H]2CC[C@H](NC(=O)c3coc4ccccc34)[C@H]21)C(C)(C)C
Ki [1]: 440 nM
Ki [2]: 640 nM

CN[C@@H](C)C(=O)N[C@H](C(=O)N1CCC[C@H]1CNC(=O)c1cccc2ccccc12)C(C)(C)C
Ki [1]: 780 nM
Ki [2]: 1600 nM

CN[C@@H](C)C(=O)N[C@H](C(=O)N1CC[C@H]2CC[C@H](NC(=O)c3ccc(C)c4ccccc34)[C@H]21)C(C)(C)C
Ki [1]: 63 nM
EC50 [7]: > 10000 nM
EC50 [9]: 1580 nM
EC50 [10]: 3120 nM
EC50 [12]: > 10000 nM
Ki [2]: 190 nM
EC50 [13]: 1450 nM

CN[C@@H](C)C(=O)N[C@H](C(=O)N1CC[C@H]2CC[C@H](NC(=O)c3ccc(F)c4ccccc34)[C@H]21)C(C)(C)C
EC50 [7]: > 10000 nM
EC50 [9]: 4450 nM
EC50 [10]: 10200 nM
EC50 [12]: > 10000 nM
EC50 [13]: 4070 nM

CN[C@@H](C)C(=O)N[C@H](C(=O)N1CC[C@H]2CC[C@H](NC(=O)c3ccc4ccccc4c3)[C@H]21)C(C)(C)C
EC50 [7]: > 10000 nM
EC50 [9]: 1320 nM
EC50 [10]: 3290 nM
EC50 [12]: > 10000 nM
EC50 [13]: 190 nM

CN[C@@H](C)C(=O)N[C@H](C(=O)N1CCC[C@H]1CNC(=O)C(c1ccccc1)c1ccccc1)C(C)(C)C
Ki [1]: 290 nM
Ki [2]: 3000 nM

Source: ChEMBL document CHEMBL1152772, “Orally bioavailable antagonists of inhibitor of apoptosis proteins based on an azabicyclooctane scaffold” (J Med Chem, 2009)
